In general, EC50 refers to the concentration giving half of the maximal effect.

Activity and EC50 data for 15 compounds are collected here from ChEMBL document CHEMBL3779832, “Discovery of novel pyrrole-based scaffold as potent and orally bioavailable free fatty acid receptor 1 agonists for the treatment of type 2 diabetes” (Bioorg Med Chem, 2016).

The source made the active and inactive calls. No cut-off for these calls is given here.

Series [1] concerns the target T1, Free fatty acid receptor 1 (Homo sapiens, UniProt O14842). The series can be described thus: Agonist activity at human FFA1 expressed in CHO cells assessed as intracellular Ca2+ level at 300 nM measured for 90 secs by Fluo-4 AM-based FLIPR assay. It counts as functional, cell-based. In short, it runs like this: (§1)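 CHO cells stably expressing human FFA1 (NM_005303), 15K cells/well, cultured overnight at 37 °C in 5% CO2. Cells were washed with HBSS, then loaded for 60 min at 37 °C with Fluo 4-AM 2.5 μg/mL, fatty acid-free BSA 0.1% and probenecid 2.5 mmol/L. Single screening concentration added and Ca2+ flux read on FLIPR Tetra for 90 s. Activity = (A−B)/(C−B)×100 against vehicle (B) and 10 μM γ-linolenic acid (C). Mean of three independent experiments.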

For series [2], the target named is T1, Free fatty acid receptor 1. The series can be described thus: Agonist activity at human FFA1 expressed in CHO cells assessed as intracellular Ca2+ level at 100 nM measured for 90 secs by Fluo-4 AM-based FLIPR assay. The class given is functional, cell-based. The method, boiled down:
as §1

The target in series [3] is T1, Free fatty acid receptor 1. The series can be described thus: Agonist activity at human FFA1 expressed in CHO cells assessed as intracellular Ca2+ level measured for 90 secs by Fluo-4 AM-based FLIPR assay. The class given is functional, cell-based. The method, boiled down:
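Calcium flux in CHO cells stably expressing human FFA1, plated at 15K cells/well overnight, loaded 60 min at 37 °C with Fluo 4-AM (2.5 μg/mL), 0.1% fatty acid-free BSA and 2.5 mmol/L probenecid. Various concentrations added and read by FLIPR for 90 s. Response normalised to vehicle and 10 μM γ-linolenic acid. EC50 from concentration–response fit, mean of three independent determinations.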

Series [4] has as its system Mus musculus. Briefly: Antihyperglycemic activity in STZ-induced type 2 diabetic C57BL/6 mouse model at 20 mg/kg, po administered as single dose 30 mins prior to glucose challenge measured up to 120 mins by OGTT. The class given is functional, organism-based. The method, boiled down: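 Male C57BL/6 mice fed 45%-fat diet for 4 weeks, given STZ 80 mg/kg i.p., then kept on high-fat diet another 4 weeks; fasting glucose ≥11.1 mmol/L counted as diabetic. After a 12 h fast, n = 6/group, oral dose in 0.5% CMC, then 2 g/kg glucose (20% solution) orally 30 min later. Tail blood at −30, 0, 15, 30, 45, 60, 120 min, read with glucose strips.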

For series [5], the system named is Mus musculus. Briefly: Toxicity in ICR mouse assessed as hypoglycemic effect at 80 mg/kg, po measured up to 180 mins. The class given is organism-based. As to conditions: in vivo, 3 h. In short, it runs like this: (§2)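 Normal male ICR mice, 10 weeks, fasted overnight (12 h), n = 6 per group. Single oral dose in 0.5% CMC vehicle, no glucose load. Tail-tip blood glucose by test strips at 0, 30, 60, 90, 120 and 180 min after dosing. Mean ± SEM for six animals, Student's t-test.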

Series [6] concerns Mus musculus. The series can be described thus: Decrease in plasma glucose level in po dosed ICR mouse administered as single dose 30 mins prior to glucose challenge measured up to 120 mins by OGTT. It counts as functional, organism-based. In short, it runs like this:
(§3)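 Male ICR mice, 10 weeks old, fasted 12 h and randomized (n = 6/group). Single oral dose in 0.5% CMC (10 mL/kg), followed 30 min later by oral glucose 3 g/kg as a 30% solution. Tail-vein blood at −30, 0, 15, 30, 45, 60 and 120 min, glucose read with test strips. Mean ± SEM, two-tailed Student's t-test against vehicle.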

The subject of series [7] is Mus musculus. The series can be described thus: Decrease in plasma glucose level in ICR mouse at 20 mg/kg, po administered as single dose 30 mins prior to glucose challenge measured up to 120 mins by OGTT. The class given is functional, organism-based. In short, it runs like this:
as §3

Series [8] deals with Mus musculus. The series can be described thus: Toxicity in ICR mouse assessed as hypoglycemic effect at 15 mg/kg, po measured up to 180 mins. The note with it: in vivo, 3 h. It counts as organism-based. In short, it runs like this: as §2

T1 sequence (O14842 whole entry): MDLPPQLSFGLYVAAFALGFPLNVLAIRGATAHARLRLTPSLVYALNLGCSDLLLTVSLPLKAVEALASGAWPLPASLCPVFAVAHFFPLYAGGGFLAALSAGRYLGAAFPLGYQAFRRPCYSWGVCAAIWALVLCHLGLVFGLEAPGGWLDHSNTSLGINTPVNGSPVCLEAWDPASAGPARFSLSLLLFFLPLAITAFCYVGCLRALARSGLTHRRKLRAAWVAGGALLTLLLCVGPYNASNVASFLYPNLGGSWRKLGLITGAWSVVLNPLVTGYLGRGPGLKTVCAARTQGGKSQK

Consider `O=C(O)CC1COc2cc(OCc3cccc(N4CCCCC4)c3)ccc21` (stereo unspecified), for which the Activity in series [1] was determined as 50.3%; in series [2], 34.6%.
As for `COc1ccc(COc2ccc3c(c2)OCC3CC(=O)O)cc1-n1c(C)ccc1C` (stereo unspecified), in series [3], the EC50 worked out at 34.7 nM. In addition, the Activity in series [2] was 63.8%; in series [5] it was “Non-toxic”; in series [6], “Dose-dependent effect”. Besides, the outcome in series [4] was Active.
For the compound `Cc1cccc(C)c1-c1cccc(COc2ccc3c(c2)OCC3CC(=O)O)c1` (stereo unspecified), the Activity in series [1] is 74.4%; in series [2], 62.6%. Besides, the EC50 in series [3] is 38.4 nM.
As to `COCc1cc(C)n(-c2cccc(COc3ccc4c(c3)OCC4CC(=O)O)c2)c1C` (stereo unspecified), the Activity in series [2] was 31.7%.
For `Cc1cc(OCCCS(C)(=O)=O)cc(C)c1-c1cccc(COc2ccc3c(c2)OC[C@H]3CC(=O)O)c1`, the result in series [7] and in series [4] was Active.
Turning to `Cc1cc(C(=O)N(C)C)c(C)n1-c1cccc(COc2ccc3c(c2)OCC3CC(=O)O)c1` (stereo unspecified), the Activity in series [2] was 25.7%.
Take `O=C(O)CC1COc2cc(OCc3cccc(N4CCCC4)c3)ccc21` (stereo unspecified): the Activity in series [1] is 56.3%; in series [2], 43.7%.
Regarding `Cc1ccc(C)n1-c1cccc(COc2ccc3c(c2)OCC3CC(=O)O)c1` (stereo unspecified), the figures for the Activity in series [1] and in series [2] were 71.3% and 59.9%, respectively. Also, in series [3], the EC50 was determined as 46.9 nM.
Consider `O=C(O)CC1COc2cc(OCc3cccc(N4CCSCC4)c3)ccc21` (stereo unspecified), for which the values for the Activity in series [1] and in series [2] were 52.2% and 38.2%, respectively.
In the same order, the values of `O=C(O)CC1COc2cc(OCc3cccc(-n4cccc4)c3)ccc21` (stereo unspecified) are 41.9% and 28.6%.
Take `CCOc1ccc(COc2ccc3c(c2)OCC3CC(=O)O)cc1-n1c(C)ccc1C` (stereo unspecified): the EC50 in series [3] is 61.2 nM. The Activity in series [2] was found to be 54.6%.
Regarding `Cc1ccc(C)n1-c1cc(COc2ccc3c(c2)OCC3CC(=O)O)ccc1OCc1ccccc1` (stereo unspecified), the Activity in series [2] came to 40.8%.
Take `COc1ccc(Cl)cc1C(=O)NCCc1ccc(S(=O)(=O)NC(=O)NC2CCCCC2)cc1` [GLYBURIDE]: the Activity result in series [8] was “Toxic”.
For `O=C(O)CC1COc2cc(OCc3cccc(N4CCS(=O)(=O)CC4)c3)ccc21` (stereo unspecified), the figures for the Activity in series [1] and in series [2] were 25.9% and 8.28%, respectively.
As to `O=C(O)CC1COc2cc(OCc3cccc(N4CCOCC4)c3)ccc21` (stereo unspecified), the values for the Activity in series [1] and in series [2] were 55.7% and 41.2%, respectively.
